This is a sample that favours compounds with a hit; in the whole collection about 2% have one here.
CaV13 ICDI inh – Primary screen for inhibitors of IQ motif and Ca2+-dependent inactivation inhibitor domain binding in CACNA1D, Förster resonance energy transfer in living cells, … | HEK cells, CFP/YFP FRET ICDI-IQ, plate reader, 10 min; percent FRET-ratio fall versus neutral wells | AID 743397 | inhibition, % at 12.3 µM | hit rate 0.098% among 340,000;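 active means mean replicate inhibition of at least 30% and at least 1% of replicates passing that level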;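 further: 0% = median of the neutral control wells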
XiGFP reactiv – activators of inactive X chromosome reactivation, primary screen, imaging, XiGFP fibroblasts, GFP high-content imaging, set 2 | XiGFP mouse fibroblasts, % GFP-positive cells imaging, 3 d; cells co-treated with 5-aza-dC sensitizer; scaled so ellipticine positive control = 100% | activation, % at 7.58 µM | hit rate 0.055% among 360,000;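 active means mean normalized replicate activation at least 10% and every replicate at or above 10%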;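 further: 0% = median of on-plate neutral control wells and 100% = ellipticine 6 µM median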
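System: 68-5-11 XiGFP fibroblast line; Timing: 3 days compound exposure; Compound dosing: one concentration, pinned; Benchmarks: positive control ellipticine, 6 µM final; Buffer or medium: DMEM containing 5-aza-dC.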
Casp6 inh – human caspase-6 inhibitors, primary screen, biochemical, VEID-R110 fluorescence, single point, set 2; purified caspase-6, Z-VEID-R110 cleavage fluorescence; inhibition, % at 12.5 µM; hit rate 0.53% among 350,000; AID 686996, 2013;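 active means mean inhibition across replicates at least about 35%, with every replicate also reaching that limit, limit read from the data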;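 further: 0% = median of neutral control wells and 100% = no fluorescence left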
Target sequence (P55212 24-179 limits assumed): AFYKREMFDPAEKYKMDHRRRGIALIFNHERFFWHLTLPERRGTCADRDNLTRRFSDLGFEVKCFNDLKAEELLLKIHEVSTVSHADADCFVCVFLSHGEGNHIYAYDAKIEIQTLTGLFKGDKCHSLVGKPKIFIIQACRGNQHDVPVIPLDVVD
Target sequence (P55212 194-293 limits assumed): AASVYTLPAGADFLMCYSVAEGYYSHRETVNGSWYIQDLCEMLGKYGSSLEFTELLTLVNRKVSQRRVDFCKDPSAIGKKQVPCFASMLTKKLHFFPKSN
DENV2 CPE – inhibitors of DENV2 cytopathic effect, primary screen, cell-based, plate reader, single concentration; DENV2-infected cells, cytopathic effect rescue; CPE inhibition, % at 9.99 µM; hit rate 1.7% among 350,000; in the data active means CPE inhibition above about 20%, passing the limit was not always enough; tested in BHK-21 cells;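 further: 0% = median of neutral control wells and 100% = median of positive control wells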
FN deposition inh – inhibitors of fibronectin matrix deposition, primary screen, AH1F cells, Alexa488-fibronectin fluorescence, plate reader; AH1F fibroblasts, overnight; hit rate 0.086% among 350,000; inhibition, % at 12.6 µM;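 active means mean inhibition across replicates of 30% or more, regardless of how many single replicates reach that level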;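 further: positive control wells lacked labelled fibronectin entirely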
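material = AH1F fibroblast monolayer depositing Alexa488-labelled fibronectin into matrix | amount = 10000 AH1F cells/well | buffer or medium = DMEM plus 2% serum, read in PBS | incubation = 1 h cell adhesion before compound, then overnight fibronectin incubation | detection = fluorescence at 485 nm excitation, 525 nm emission | evaluation = percent inhibition as loss of matrix-bound fibronectin fluorescence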
CASP1 counter – human caspase-1 inhibitors, dose response, selectivity assay for caspase-6 inhibitor project, biochemical, Z-YVAD-R110 fluorescence, cherry-pick, set 2 | AID 743289, 2014 | activity change, negative = inhibition, % at 35 µM | purified caspase-1, Z-YVAD-R110 cleavage fluorescence | shares compounds with Casp6 inh | 100 tested, under 10 active;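 active means compounds lowering fluorescence whose fitted half-maximal concentration is no more than twice their top tested dose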
Starred values were filed as active, the others as inactive; . = no result shown.

SMILES	CaV13 ICDI inh	XiGFP reactiv	Casp6 inh	DENV2 CPE	FN deposition inh	CASP1 counter
CCOc1ccc2nc3cc(NCc4ccc(OC)cc4)ccc3c(N)c2c1	.	.	73*	.	.	3
COc1ccc(NC(=O)Nc2ccc3c(c2)C(=O)N([C@@H](C)CO)C[C@@H](C)[C@H](CN(C)S(=O)(=O)c2ccc(F)cc2)OCCCC[C@@H](C)O3)cc1	.	0	0	-9	-10	.
COc1cccc(NC(=O)CC2Oc3ccccc3NC2=O)c1 (stereo not drawn)	-12	0	0	0	6	.
COc1cc(C)c2c(c1C=O)Oc1c(c(C)c(O)c3c1C(O)OC3=O)OC2=O (stereo not drawn)	.	.	78*	-2	.	-3
NC(=O)c1c(NC(=O)c2c(F)cccc2F)sc2c1CCN(Cc1ccccc1)C2	-2	0	-1	.	9	.
CCCSC1=N/C(=C\c2ccc([N+](=O)[O-])o2)C(=O)S1	-7	0	75*	.	.	-9
O=c1oc2ccccc2c2oc3cc(O)c(O)cc3c12	-4	0	44*	-5	2	0
COCC(=O)N(C)C[C@H]1Oc2cc(C3=CCCCC3)ccc2S(=O)(=O)N([C@@H](C)CO)C[C@H]1C	.	-1	1	-4	.	.
CCN(CC(=O)Nc1c(F)cccc1F)C(=O)c1ccc(C(F)(F)F)cc1	-20	0	2	6	7	.
O=C1c2oc3ccc(F)cc3c(=O)c2C(c2cccc(O)c2)N1CCCN1CCOCC1 (stereo not drawn)	12	0	-2	-1	-2	.
O=C(CCO)c1ccc(O)cc1	.	.	75*	-5	.	0

Compound activity (PubChem)
